Hsp70 act: transcriptional activators of Hsp70; HeLa Hsp70 promoter luciferase reporter, luminescence; scaled: vehicle 0, proteasome-inhibitor control 100%; activation, % at 10 µM; actives 0.04% (n = 200,000); AID 1203;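 active = activation above the mean across all tested compounds plus 3 SD, cutoff set per campaign, cut at about 5.5% in these data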;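 note: 100% = MG132 at 30 µM as the positive control and 0% = DMSO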
MDM2 E3 inh: inhibitors of human Mdm2 E3 ubiquitin ligase; Q00987; cell-based MDM2 ubiquitination luciferase reporter, 2 h; 0 = plate control, 100 = twice control, blank-subtracted; signal enhancement, % at 5 µM; actives 0.11% (n = 210,000);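 active = signal enhancement of 30% or more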;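 note: luminescence tracks abundance of the self-degrading MDM2-luciferase fusion protein; higher signal means inhibition of MDM2 E3 ligase activity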
Target sequence (Q00987 whole entry, looked up, the tested form may be a part): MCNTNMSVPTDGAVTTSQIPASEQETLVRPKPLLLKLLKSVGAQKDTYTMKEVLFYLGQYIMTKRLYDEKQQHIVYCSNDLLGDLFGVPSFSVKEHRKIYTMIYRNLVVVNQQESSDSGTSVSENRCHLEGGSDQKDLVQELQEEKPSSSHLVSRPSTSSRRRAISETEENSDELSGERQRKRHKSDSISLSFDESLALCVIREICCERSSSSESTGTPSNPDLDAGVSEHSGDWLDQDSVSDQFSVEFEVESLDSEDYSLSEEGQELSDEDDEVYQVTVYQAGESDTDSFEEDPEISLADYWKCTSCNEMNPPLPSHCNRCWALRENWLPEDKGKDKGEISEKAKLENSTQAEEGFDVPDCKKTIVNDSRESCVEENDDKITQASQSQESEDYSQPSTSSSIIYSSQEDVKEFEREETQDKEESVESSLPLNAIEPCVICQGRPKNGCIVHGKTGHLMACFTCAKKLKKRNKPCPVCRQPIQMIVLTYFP
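Material: Stable MDM2–luciferase fusion reporter cells | Amount: 2000 cells seeded into each well | Dosing: One concentration, 5 µM, with 0.2% DMSO | Incubation: 4 h cell settling then 2 h compound exposure, 37 °C | Measured by: Luciferase luminescence | Read-out basis: % enhancement relative to plate controls after blank subtraction | Benchmarks: Control and blank well means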
INS promoter inh: TRM-6 insulin promoter activity inhibition; inhibition, % at 2 µM; TRM-6 cells (human fetal islet line), insulin promoter-eGFP reporter, imaging; reporter expression induced with tamoxifen; actives 0.9% (n = 130,000);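 active = inhibition above the mean plus 3 SD, with well images judged a real hit on visual review, cut at about 60% in these data, passing the limit was not always enough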
Insulin prom up: MIN6 insulin promoter up-regulation. z-score at 5 µM. MIN6 insulin promoter-GFP reporter, high-content imaging; active compounds read high. AID 1625. actives 0.3% (n = 190,000);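 active = z-score above 3 at 5 µM with at least 500 cells counted in the well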
RBBP9 inhibitor: inhibitors of human serine hydrolase RBBP9. AID 1515. actives 0.2% (n = 220,000). inhibition, % at 7.94 µM. O75884. recombinant RBBP9, FP-Rh probe fluorescence polarization;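 active = inhibition above the campaign mean of all tested compounds plus 3 SD, cut at about 14% in these data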;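 note: plate controls were DMSO wells with RBBP9 for no effect and wells lacking RBBP9 protein for full effect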
Target sequence (O75884 whole entry, looked up): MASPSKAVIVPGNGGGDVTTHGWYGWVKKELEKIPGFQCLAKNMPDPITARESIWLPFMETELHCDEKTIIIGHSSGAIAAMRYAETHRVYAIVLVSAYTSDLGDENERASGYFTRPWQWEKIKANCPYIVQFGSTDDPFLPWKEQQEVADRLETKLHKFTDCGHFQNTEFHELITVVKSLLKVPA
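Test system: recombinant human RBBP9; Timing: 30 min then 45 min, 25 °C; Detection: fluorescence polarization; Control set: RBBP9 with DMSO as uninhibited control, no-protein wells as full inhibition; Compound dosing: one concentration, 7.94 µM nominal, 0.794% DMSO; Probe or stimulus: FP-Rh activity-based probe, 375 nM before mixing.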
Wee1 stabilizer: blocks degradation of human Wee1 kinase; actives 1.2% (n = 220,000); reporter increase, % at 5 µM; P30291; HeLa Luc-Wee1K328M stability, luciferase luminescence; 100% = proteasome inhibitor MG132 effect; AID 1321;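 active = activation above the mean of all tested compounds plus 3 SD, set per screening run, cut at about 8.8% in these data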;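 note: cells exposed to compound for 20 h before luminescence read; 0% = DMSO alone and 100% = MG132 at 30 µM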
RBBP9 confirm: confirmation of human RBBP9 inhibitors; shares compounds with RBBP9 inhibitor; inhibition, % at 7.94 µM; actives 36% (n = 410); AID 1537; recombinant RBBP9, FP-Rh probe fluorescence polarization;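 active = inhibition above the hit cutoff derived for the primary screen, cut at about 15% in these data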;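 note: 0% = RBBP9 with DMSO and 100% = wells lacking RBBP9 protein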
Active calls of the source: *; i = inactive; . = not tested or not shown. This is a sample that favours compounds with a hit; in the whole collection about 2.2% have one here.

SMILES	Hsp70 act	MDM2 E3 inh	INS promoter inh	Insulin prom up	RBBP9 inhibitor	Wee1 stabilizer	RBBP9 confirm
COc1cc(-c2nc(CN3CCCCC3CCNC(C)=O)c(C)o2)ccc1F (stereo not given)	.	-8	.	0.07	-5	-3	.
CC(=O)c1sc2nc(-c3ccco3)ccc2c1N	.	-13	.	1	21*	0	35*
Cc1cc(C)c(S(=O)(=O)Nc2cc(SCC(=O)O)c(O)c3ccccc23)cc1C	0	-13	7	-0.58	16*	-2	49*
CCN(CC)c1ccc(C(=S)N2CCN(c3ccccc3)CC2)cc1	0	3	.	-0.04	0	-3	.
CCN(C(=O)C1CCCCC1)c1nnc(-c2cccnc2)s1	0	-8	-123	.	14*	1	9
COc1ccc(OCc2nn3c(-c4ccccn4)nnc3s2)cc1	0	-11	19	-0.46	15*	3	1
COc1ccc(/C=C/C(=O)NC(=S)NNC(=O)Cc2cccs2)cc1OC	0	-4	-2	0.58	15*	1	9
O=c1oc2c(-c3ccc([N+](=O)[O-])cc3)cc(O)cc2s1	.	-6	.	-1.6	43*	1	8
Nc1ccc(C(O)(C(F)(F)F)C(F)(F)F)cc1	0	-7	28	-0.56	1	1	.
O=C(N/N=C/c1cc(Br)cs1)c1ccc2c(c1)OCCO2	.	-28	.	-0.22	3	5	.
CCCCNc1c2c3c(cccc3n(C)c1=O)C(=O)c1ccccc1-2	0	12	-433	.	24*	2	30*
O=C(NCc1ccccc1)c1cccc(COc2ccc3c(c2)CCC3)c1	0	-63	.	-0.41	-11	0	.
Cc1cc(=O)n2[nH]c(=O)c(N=Nc3ccccc3)c2[nH]1	0	-2	-39	.	16*	-2	38*
CC(C)Cn1c(N)c(C(=O)COC(=O)c2ccc(O)cc2)c(=O)n(C)c1=O	0	-4	-11	0.52	-8	-4	.
C#CCOCCOCCOCCNc1nc(N2CCN(C(=O)C([C@@H](C)CC)n3cc(C(N)Cc4ccc(O)cc4)nn3)CC2)nc(N2CCN(C(=O)[C@H](CCC(=O)O)n3cc(C(N)CC(C)C)nn3)CC2)n1 (stereo not given in full)	0	.	.	0.27	0	5	.
O=C(C1COc2ccccc2O1)N1CCN(c2ccc(F)cc2)CC1 (stereo not given)	0	-11	-9	-0.38	-12	-2	.
COCCCNC(=S)NNC(=O)c1csc(C)n1	.	-1	.	-0.07	-15	-3	.
NC(=O)c1cc2ccc(O)cc2oc1=Nc1ccccc1	0	-8	.	.	-3	-2	.
CCCN(CC#CC(O)(c1ccccc1)c1cccnc1)CCC (stereo not given)	0	.	.	-0.7	22*	-1	9
Cc1ccc(NCCCCO)cc1C	0	-2	33	-0.47	17*	-1	7
Cc1cc(C)n2nc(SC(C)C(=O)Nc3ccc(Cl)cn3)nc2n1 (stereo not given)	0	-8	-55	0.11	2	-1	.
COc1ccc(-n2c(Cc3cccn3C)nnc2SCC(=O)NC2CCCC2)cc1	0	-4	100*	.	19*	-2	2
O=C(C1COc2ccccc2O1)N1CCCC1 (stereo not given)	0	-11	18	0.9	15*	0	7
O=C(OCC(=O)N1CCN(C(=O)c2ccco2)CC1)c1ccccc1OCc1ccc(Cl)cc1	0	-14	-31	-0.05	20*	6	-32
CCCc1c(-c2ccc(O)cc2)nn(-c2ccc(O)cc2)c1-c1ccc(O)cc1	.	-2	.	-0.13	.	.	.
SMILES	Hsp70 act	MDM2 E3 inh	INS promoter inh	Insulin prom up	RBBP9 inhibitor	Wee1 stabilizer	RBBP9 confirm
CC(=O)Nc1cccc(NC(=O)C(=O)c2cn(CC(=O)N3CCCCC3)c3ccccc23)c1	0	-15	.	.	-13	4	.
O=C1CC(N2CCC(O)(c3ccc(Br)cc3)CC2)C(=O)N1c1ccc(Cl)cc1 (stereo not given)	0	-5	-14	0.02	-7	-3	.
Cc1ccc(NC(=S)N/N=C2\CC(C)(C)Oc3ccc(O)cc32)cc1	0	-9	12	0.08	17*	3	11
COC(=O)CNC(=S)NC(=O)c1ccc(C(C)(C)C)cc1	0	-18	-38	-0.65	-6	0	.
O=C(Cn1c(=O)sc2ccccc21)Nc1ccccc1	0	-6	.	0.22	6	-1	.
Nc1nc(SCC(=O)N2CCCCCC2)[nH]c(=O)c1NC(=O)c1ccco1	0	10	.	0.18	15*	1	64*
O=C(NCC1(N2CCOCC2)CCCCC1)c1cccc(S(=O)(=O)N2CCc3ccccc3C2)c1	0	-6	.	-1.6	0	3	.
COc1ccc(OC)c(NC(=O)c2c(NC(=O)CCC(=O)O)sc3c2CCCCC3)c1	0	-49	21	-0.18	21*	3	7
Cc1cc(C2=NNC(=NC3CC3)SC2)c(C)n1-c1ccccc1	0	-81	.	0.53	58*	-3	22*
CC(=O)/C(N=Nc1c(C)n(C)n(-c2ccccc2)c1=O)=C(\C)O	0	-16	.	-0.3	4	-2	.
NC(N)=N/N=C/c1ccc(OCc2ccc(Cl)cc2)cc1	0	-8	16	-1.5	19*	-2	6
S=C(Nc1ccc2cn[nH]c2c1)Nc1ccc(Cl)cc1Cl	0	-3	-15	.	2	-1	.
Cn1c(=O)c(NCCc2ccccc2)c2c3c(cccc31)C(=O)c1ccccc1-2	0	0	-170	.	109*	3	144*
CC(=O)Nc1cccc(/C(C)=N/NC(=O)c2ccc(NS(=O)(=O)c3cccs3)cc2)c1	.	-10	.	-0.13	19*	1	7
Cn1c(=O)c(NCCO)c2c3c(cccc31)C(=O)c1ccccc1-2	0	1	-68	.	63*	-3	75*
Cc1ccc(-n2nnc(-c3nccn3C)n2)cc1	0	.	.	0.44	5	0	.
Cc1ccc(NC(=O)c2ccc3ncsc3c2)cc1S(=O)(=O)N(C)C	.	.	.	-0.1	-7	1	.
CCNc1c2c3c(cccc3n(C)c1=O)C(=O)c1ccccc1-2	0	-2	-171	.	22*	-1	37*
O=C(N/N=C/c1ccc(O)c(O)c1O)/C(=C/c1ccc([N+](=O)[O-])cc1)NC(=O)c1ccccc1	0	-6	-7	-0.16	18*	0	38*
Cc1cc(C)cc(-n2c(SC(C)C(=O)NCc3ccc4c(c3)OCO4)nc3ccccc3c2=O)c1 (stereo not given)	0	-6	-44	-0.99	21*	-3	1
Nc1n[nH]c(=S)n1/N=C1/C(=O)Nc2ccccc21	0	-1	22	-0.29	3	-2	.
C/C(=N\NC(=O)c1ccc(COc2ccccc2)cc1)c1ccncc1	0	-3	.	-0.81	-1	-3	.

Source: PubChem BioAssay
